Compounds with a hit are over-represented: about 0.54% of the library has one in this group of screens.
ARFGAP1 inhibitor: inhibits rat ARF GTPase activating protein 1; AID 651572; Arfgap1-stimulated ARF1 GTP hydrolysis, GDP FP detection; Q62848; inhibition, % at 16.5 µM; 360,000 tested, 0.26% active;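 active = inhibition above a per-plate limit, mean inhibition of low control wells plus 3 SD, cut at about 25% in these data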;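 also: 0% = DMSO wells with enzyme and 100% = wells lacking Arfgap1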
Target sequence (Q62848 1-136 limits assumed): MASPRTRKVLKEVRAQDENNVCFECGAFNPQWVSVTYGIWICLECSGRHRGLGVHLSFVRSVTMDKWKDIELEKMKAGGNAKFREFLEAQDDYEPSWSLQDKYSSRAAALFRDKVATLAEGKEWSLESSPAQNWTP
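material = rat Arfgap1 catalytic domain, aa 1-136 | also added = human ARF1(Δ1-17)-GTP substrate | compound dosing = one concentration, 16.5 µM, DMSO 1.26% | times = GTP hydrolysis reaction 2 h at 25 °C | measured by = FP, GDP Alexa 633 tracer displaced from anti-GDP antibody, 620/688 nm | evaluation = percent inhibition of Arfgap1-stimulated GTP hydrolysis | replication = single well per compound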
PP5 inh: PP5 (human) phosphatase inhibition | P53041 | purified PP5c, OMFP substrate fluorescence | inhibition, % at 6.7 µM | 320,000 tested, 0.18% active;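 active = inhibition above the campaign's mean inhibition across all tested compounds plus 3 SD, cut at about 9.5% in these data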;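 also: 0% = DMSO only and 100% = 100 µM cantharidin control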
ASAP1 inh: inhibitors of human ASAP1 ArfGAP activity; inhibition, % at 16.5 µM; AID 624377; ASAP1-stimulated ARF1 GTP hydrolysis, GDP FP detection; 360,000 tested, 0.19% active; in the data active = inhibition above about 25%;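 also: 0% = vehicle with enzyme and substrate and 100% = no enzyme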
Target sequence (Q9ULH1 325-724 limits assumed): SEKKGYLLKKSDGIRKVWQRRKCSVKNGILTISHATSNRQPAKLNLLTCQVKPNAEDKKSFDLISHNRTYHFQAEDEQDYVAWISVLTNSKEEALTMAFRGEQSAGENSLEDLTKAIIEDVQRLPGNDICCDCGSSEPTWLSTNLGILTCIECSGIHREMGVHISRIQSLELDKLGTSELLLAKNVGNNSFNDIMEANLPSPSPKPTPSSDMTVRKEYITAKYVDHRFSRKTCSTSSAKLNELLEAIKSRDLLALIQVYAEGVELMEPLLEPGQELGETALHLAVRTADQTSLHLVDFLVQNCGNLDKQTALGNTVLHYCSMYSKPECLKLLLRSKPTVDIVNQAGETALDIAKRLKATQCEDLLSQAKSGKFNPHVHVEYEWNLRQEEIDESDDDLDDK
PKD1 inh: blocks activity of human protein kinase D1; AID 797; Q15139; 200,000 tested, 0.056% active; inhibition, % (test concentration not listed); PKD1 kinase fluorescence polarization assay; in the data active = inhibition above about 50%
ARFGAP1 confirm: confirmation of rat ARFGAP1 inhibitors; shares compounds with ARFGAP1 inhibitor; ARFGAP1-stimulated ARF1 GTP hydrolysis, GDP tracer FP; inhibition, % at 16.5 µM; 890 tested, 30% active;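 active = average inhibition over triplicates above the hit cutoff set in the earlier primary screen, cut at about 25% in these data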;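 also: 0% = Arfgap1 plus ARF1-GTP with DMSO and 100% = wells lacking Arfgap1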
Active calls of the source: *; nt = no result shown.

SMILES	ARFGAP1 inhibitor	PP5 inh	ASAP1 inh	PKD1 inh	ARFGAP1 confirm
C/C(=N\N1C(=O)c2ccccc2NC1c1ccccc1)c1ccccc1O (stereo unspecified)	27*	1	-7	5	-1
Cc1c(NC(=S)N/N=C/c2ccc(O)cc2)c(=O)n(-c2ccccc2)n1C	-6	2	-6	2	nt
CCCCCCCCN1C(=O)[C@H](CC(=O)NCc2ccccc2)C[C@@]2(C(=O)OCC)CCC=C12	28*	nt	7	nt	4
O=C1CSCN1c1ccc(Cl)c(Cl)c1	-1	-2	5	3	nt
Oc1ccc(/C=N/Nc2cc(N3CCOCC3)nc(N3CCOCC3)n2)cc1	-8	6	1	2	nt
O=C(COC(=O)/C=C/c1ccco1)NCc1ccco1	-3	-2	5	1	nt
O=C(N/N=C/c1ccc(Cl)cc1)C(=O)N1CCCCCC1	25*	-1	3	-7	-6
Cc1ccc(NC(=O)NNC(=O)COc2ccc([N+](=O)[O-])cc2)cc1C	32*	-1	21	nt	34*
COc1ccc(-n2c(C)c(C)c3c(NCCN(C)C)ncnc32)cc1	5	0	-6	nt	nt
Cc1ccc(SCCC(=O)NC2CC2)cc1	-12	0	-3	-4	nt
O=C(COc1ccc(/C=N/NC(=O)c2ccncc2)cc1)Nc1ccccc1	-3	2	3	nt	nt
Cc1ccc(OCc2nc3ccccc3n2C(C)C(=O)Nc2c(C)cccc2C)cc1 (stereo unspecified)	2	nt	12	nt	nt
Cc1ccc(OCc2nnc(SCC(=O)Nc3ccc(N4CCOCC4)cc3)o2)cc1	19	0	6	nt	nt
COc1ccc(NC(=O)NNC(=O)COc2ccc3ccccc3c2)cc1OC	12	1	10	nt	nt
COc1ccc2c(c1)C(c1ccc(C)o1)=NNC(c1cccnc1)=N2	25*	1	-6	1	1
NC(=O)c1ccc(N=C2C(=O)Nc3ccc([N+](=O)[O-])cc32)cc1	37*	2	40*	7	9
COc1cc(OC)c2c(=O)c3c(C(=O)O)c(O)ccc3oc2c1	-6	nt	-9	nt	nt
O=C(CNS(=O)(=O)c1ccc(Br)cc1)N1CCN(c2ccc(F)cc2)CC1	28*	1	9	-7	3
CC(C)(C)c1cc[n+](-c2nc([O-])sc2C=O)cc1	27*	-1	-3	0	0
Cc1sc2ncnc(N3CCC(C(=O)NCC(=O)Nc4ccc(F)c(F)c4)CC3)c2c1C	25*	2	-14	nt	1
CN(C)Cc1c(C(C)(C)O)[nH]c2cc(C(F)(F)F)ccc12	-1	nt	-6	nt	nt
CS(=O)(=O)N1Cc2cc(C(=O)NCC3CC3)nc(-c3cccc(-c4cccnc4)c3)c2[C@@H]1CCO	4	nt	6	nt	nt
O=C(Nc1ccsc1C(=O)O)c1ccccc1	0	-5	-5	nt	nt
NC(Cc1ccc(C(F)(F)F)cc1)c1csc(NC(=O)Nc2ccccc2Cc2ccccc2)n1 (stereo unspecified)	33*	nt	-5	nt	11
COC(=O)C(C(=O)OC)c1ccccc1NS(=O)(=O)c1c(C)cc(C)cc1C	3	nt	3	nt	nt
SMILES	ARFGAP1 inhibitor	PP5 inh	ASAP1 inh	PKD1 inh	ARFGAP1 confirm
O=[N+]([O-])c1ccc2[nH]c3nc4ccccc4nc3c2c1	26*	3	8	nt	37*
Cc1sc2nc(SCC(=O)N(CCO)CCO)nc(N)c2c1C	28*	2	8	-5	-1
CC(=O)OCC(=O)Nc1cc(S(=O)(=O)N2CCCCCC2)ccc1Cl	25*	3	-2	0	0
COc1ccccc1CCn1cnc(-c2cccc(Cl)c2)c1CC(C)C	5	nt	10	nt	nt
C(=N\n1cnc2ccccc21)/c1cccnc1	25*	0	-6	5	8
COc1ccc(NC2=C(NCCO)C(=O)c3ccccc3C2=O)cc1	28*	9	-2	-11	-3
COC(=O)Cc1c([C@H](C)[C@@H](OC)c2ccccc2Br)nnn1Cc1ccccc1	-5	nt	-9	nt	nt
COc1ccc(/C=N/NC(=O)c2cccc([N+](=O)[O-])c2)cc1OC	4	2	-6	-1	nt
COC(=O)C[C@@H]1C=C[C@@H](NC(=O)C2CCC2)[C@@H](CO)O1	15	nt	-1	nt	nt
COc1ccc(CCNC(=S)N2CCN(S(=O)(=O)c3ccc(C)cc3)CC2)cc1	27*	0	5	nt	4
O=c1c2[nH]cnc2n(-c2cccc(F)c2)c(=O)n1Cc1ccccc1	25*	2	1	nt	3
Cc1cccc(Nc2nc(-c3ccc4c(c3)OCCO4)cs2)c1	26*	1	17	-1	2
Cc1cc(N2CCN(C(=O)OC(C)(C)C)C[C@H]2C)ccc1N1CCN(Cc2ccccc2)[C@@H](C)C1	19	nt	-10	nt	nt
COc1cccc(C(=O)Cn2c(Br)nc3c2c(=O)n(C)c(=O)n3C)c1	28*	0	0	-4	5
CC(Nc1nc(N2CCNCC2)nc2ccccc12)c1ccccc1 (stereo unspecified)	26*	-2	-10	-1	8
Cc1c(C#N)c2ccccc2n1CC(=O)NCCc1c[nH]c2ccccc12	-1	2	4	-9	nt
Cc1cc2[nH]c(=O)c(=O)[nH]c2cc1S(=O)(=O)N1CCC(C)CC1	32*	2	-4	nt	8
COC(=O)[C@]12C[C@H](CC(=O)NCC34CC5CC(CC(C5)C3)C4)C(=O)N(Cc3ccccc3)C1=C[C@H](C(C)C)O[C@@H]2C1CC1	-1	nt	9	nt	nt
O=C(N/N=C/c1ccccc1)c1[nH]ncc1Br	28*	1	4	3	3
CC(=O)Nc1ccc2c(c1)C(=Nc1ccccc1)c1ccccc1-2	0	nt	20	nt	nt
Cc1ccc(-c2csc(C3=C(O)CN(NC(=O)c4ccc([N+](=O)[O-])cc4)C3=N)n2)cc1	28*	0	14	-8	31*
OCCNc1nc(Nc2ccccc2)nc2ccccc12	-5	0	1	13	nt
O=C(Nc1ccc2oc(=O)ccc2c1)c1ccc(-c2cccc([N+](=O)[O-])c2)o1	71*	1	63*	nt	107*
C/C(=N\N1C(=O)c2ccccc2NC1c1ccco1)c1ccccc1O (stereo unspecified)	-3	0	11	6	nt
O=C(Nc1cccc(F)c1)c1ccccc1	1	0	-13	-2	nt
C/C(N)=C(/C#N)C(=O)CSc1nncn1-c1ccccc1	28*	-3	0	-1	0
CCCc1cc(=O)[nH]c(SCC(=O)N2CCN(S(=O)(=O)c3ccc4ccccc4c3)CC2)n1	25*	-2	7	-2	-2
